The results in this text go back to ChEMBL document CHEMBL1123142, “1,2,4-Triazolo[4,3-a]quinoxaline-1,4-diones as antiallergic agents” (J Med Chem, 1985).

For experiment [1], the species on record is Rattus norvegicus. The experiment in a line: Concentration required to inhibit Antigen-induced release of Histamine from rat mast cells at 100 uM. Format: functional. Conditions: Mast cell.
For experiment [2], the system named is Rattus norvegicus. The experiment in a line: Percent inhibitory activity in rat passive cutaneous anaphylaxis test at a dose of 25 mg/kg administered perorally. Format: functional. Conditions: for inhibition in vivo at 25 mg/kg: Rattus norvegicus, po; for Inhibition: route oral, 25 mg/kg. An outline of the steps: (§1)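 Rats immunized i.m. with ovalbumin plus aluminum hydroxide, plus B. pertussis i.p., gave IgE antiovalbumin serum. Naive male Sprague-Dawley rats were sensitized intradermally at dorsal sites (1:20), with 48 h latency. Compound was given orally in 1% methylcellulose, 10 min before i.v. challenge with 4 mg ovalbumin in 1% Evans blue. Blued wheal areas were read at 30 min. Groups of 4–8; mean ± SE, Student's t test.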

Experiment [3] is filed under the species Rattus norvegicus. As to the kind of experiment: Concentration required to inhibit Antigen-induced release of Histamine from rat mast cells. Format: functional, cell-based. Conditions: read-out: I50.
Experiment [4] relates to Rattus norvegicus. As to the kind of experiment: Effective dose against IgE-mediated cutaneous anaphylaxis in the rat after peroral administration. Format: functional. Conditions: po. An outline of the steps: as §1
The test system of experiment [5] is Rattus norvegicus. The experiment in a line: Percent inhibitory activity in rat passive cutaneous anaphylaxis test at a dose of 25 mg/kg, ip. In kind it is functional. Conditions: route intraperitoneal.
Experiment [6] concerns Rattus norvegicus. The experiment in a line: Percent inhibitory activity in rat passive cutaneous anaphylaxis test at a dose of 10 mg/kg administered perorally. In kind it is functional. Conditions: route oral. An outline of the steps: as §1
For experiment [7], the system named is Rattus norvegicus. As to the kind of experiment: Effective dose against IgE-mediated cutaneous anaphylaxis in the rat after ip administration. Format: functional.

“And” between values parts separate entries of the source, which are not always exact repeats. Equal values may be shown once. A value given as a limit tells only on which side of the number the result lay.

A word on the inhibition: it is the relative decrease from the control value, in per cent. High values mean strong suppression, low ones little suppression. `COC(=O)n1nc2c(=O)n(C)c3ccccc3n2c1=O`: in experiment [1], at 100 µM the inhibition was 30%.

Usually inhibition in vivo stands for the relative decrease from the control value, in per cent. Low readings indicate a response near the control, high ones a response far below the control. `COc1ccc2c(c1)n(C)c(=O)c1nnc(O)n12`: at 25 mg/kg the inhibition in vivo in experiment [2] was 10%. Further, the IC50 in experiment [3] is 3 µM.

For orientation: ED50 means the midpoint of the dose-response relation. Low readings indicate greater potency, high ones weaker potency. In turn, `CCCn1c(=O)c2nnc(O)n2c2ccc(Cl)cc21` returned an ED50 in experiment [4] of 3 mg/kg. In experiment [2], this compound came in with an inhibition in vivo at 25 mg/kg of 53%. In experiment [3], the IC50 amounted to 0.4 µM.

`Cc1ccc2c(c1)n(C)c(=O)c1nnc(O)n12` returned an inhibition in vivo at 25 mg/kg in experiment [2] of 18%. For the same compound, the IC50 in experiment [3] was found to be 6 µM.

The compound `Cn1c(=O)c2nnc(O)n2c2ccc(Cl)cc21` had an ED50 in experiment [4] greater than 125 mg/kg. The compound also returned an inhibition in vivo at 25 mg/kg in experiment [2] of 22%. In addition, the IC50 in experiment [3] was 10 µM.

On to `CC(=O)n1nc2c(=O)n(C)c3cc(C)c(C)cc3n2c1=O`, for which, in experiment [2], the inhibition in vivo at 25 mg/kg amounted to 26%. In addition, in experiment [3], the IC50 was determined as 43 µM.

In turn, `Cn1c(=O)c2nnc(O)n2c2cc(Cl)ccc21` displayed an inhibition in vivo at 25 mg/kg in experiment [2] of 42%. For the same compound, the IC50 in experiment [3] was 0.4 µM.

`Oc1nc2ccccc2n2c(O)nnc12` had an inhibition at 100 µM in experiment [1] of 20%. In experiment [2], this compound yielded an inhibition in vivo at 25 mg/kg of 40%.

In the case of `CCCn1c(=O)c2nn(CC(=O)OCC)c(=O)n2c2ccc(Cl)cc21`, the inhibition at 100 µM in experiment [1] was determined as 20%. In experiment [5], the inhibition in vivo at 25 mg/kg was 14%.

Consider `Cn1c(=O)c2nnc(O)n2c2ccccc21`, for which it took a dose of 6 mg/kg to reach the 50% effect level in experiment [4] (ED50). This compound showed an inhibition in vivo at 10 mg/kg in experiment [6] of 56%. This compound also came in with an inhibition in vivo at 25 mg/kg in experiment [2] of 38%. Also, the IC50 in experiment [3] came to 40 µM.

`CCCn1c(=O)c2nn(C(=O)/C=C/c3ccccc3)c(=O)n2c2ccc(Cl)cc21` gave an ED50 in experiment [4] greater than 100 mg/kg. Besides, the inhibition in vivo at 25 mg/kg in experiment [2] came to 38%. For the same compound, in experiment [3], the IC50 worked out at 1 µM.

For `COc1cc2c(c(Cl)c1OC)n(C)c(=O)c1nnc(O)n12`, the inhibition in vivo at 25 mg/kg in experiment [2] came out at 27%. For the same compound, the IC50 in experiment [3] came to 35 µM.

`Cn1c(=O)c2nnc(O)n2c2ccc(O)cc21` returned an inhibition at 100 µM in experiment [1] of 29%. In experiment [2], the inhibition in vivo at 25 mg/kg is 20%.

The compound `C=CCn1nc2c(=O)n(CCC)c3cc(Cl)ccc3n2c1=O` displayed an inhibition at 100 µM in experiment [1] of 20%.

The Inhibition is the relative decrease from the control value, in per cent. Read a high Inhibition as strong suppression. In the case of `CC(=O)n1nc2c(=O)n(C)c3ccccc3n2c1=O`, the Inhibition in experiment [2] is 27% and 63%. Further, the IC50 in experiment [3] stood at 25 µM.

`CCCn1c(=O)c2nn(C(C)=O)c(=O)n2c2ccc(Cl)cc21` yielded an inhibition in vivo at 25 mg/kg in experiment [5] of 42%. In addition, the IC50 in experiment [3] was determined as 0.1 µM.

In experiment [2], `CC(=O)c1ccc2c(c1)n(C)c(=O)c1nnc(O)n12` gave an inhibition in vivo at 25 mg/kg of 49%. In experiment [3], the IC50 came to 1 µM.

For the compound `Cc1cc2c(cc1C)n1c(O)nnc1c(=O)n2C`, in experiment [3], the IC50 turned out to be 12 µM.

In the case of `CCCn1c(=O)c2nn(C)c(=O)n2c2ccc(Cl)cc21`, the ED50 in experiment [4] is greater than 100 mg/kg. In experiment [3], the IC50 was 1 µM.

`Cn1c(=O)c2nn(S(C)(=O)=O)c(=O)n2c2ccccc21` showed an inhibition at 100 µM in experiment [1] of 2%. Moreover, in experiment [2], the inhibition in vivo at 25 mg/kg amounted to 25%.

In experiment [2], `CC(=O)n1nc2c(=O)n(C(C)=O)c3ccccc3n2c1=O` gave an inhibition in vivo at 25 mg/kg of 36%. Further, the IC50 in experiment [3] is 10 µM.

`Cc1cccc2c1n(C)c(=O)c1nnc(O)n12`: in experiment [2], the inhibition in vivo at 25 mg/kg turned out to be 35% and the Inhibition turned out to be 53%. In experiment [3], the IC50 was found to be 17 µM.

In turn, `CCCn1c(=O)c2nnc(O)n2c2ccccc21` registered an ED50 in experiment [4] of 3 mg/kg. The compound further yielded an inhibition in vivo at 10 mg/kg in experiment [6] of 84%. Moreover, in experiment [2], the inhibition in vivo at 25 mg/kg was 58%. Moreover, in experiment [3], the IC50 was determined as 8 µM.

`Cn1c(=O)c2nnc(O)n2c2ccc(C(F)(F)F)cc21` showed an ED50 in experiment [4] of 12 mg/kg. In experiment [2], this compound showed an inhibition in vivo at 25 mg/kg of 52% and an Inhibition of 69%. Moreover, the IC50 in experiment [3] worked out at 1 µM.

`Cn1nc2c(=O)n(C)c3ccccc3n2c1=O` had an inhibition at 100 µM in experiment [1] of 30%. Besides, in experiment [2], the inhibition in vivo at 25 mg/kg worked out at 0%.

In experiment [7], `O=C([O-])c1cc(=O)c2c(OCC(O)COc3cccc4oc(C(=O)[O-])cc(=O)c34)cccc2o1.[Na+].[Na+]` [CROMOLYN SODIUM] returned an ED50 of 6 mg/kg.
